Screening results (PubChem)
PglD DTNB = blocks C. jejuni PglD acetyltransferase activity; purified PglD enzyme, DTNB colorimetric CoA detection; inhibition, % at 12.5 µM; hit rate 0.098% among 360,000; AID 602405; in the data active = inhibition above about 16%, passing the limit was not always enough; inconclusive = no clear call, values can overlap the other calls
PfHsp90 yeast 2 = growth inhibition of yeast expressing Plasmodium Hsp90 | S. cerevisiae expressing PfHsp90, BacTiter-Glo ATP, 48 h; yeast lacking PDR1 and PDR3 efflux regulators | inhibition, % at 9.4 µM | hit rate 0.32% among 310,000;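 active = every replicate shows inhibition above about 80%, whatever the replicate mean, limit read from the data; inconclusive = mean inhibition reaches the set limit but some replicate falls short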;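 also: 0% = DMSO neutral controls and 100% = 20 µM radicicol positive controls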
CSC inhib = blocks cancer stem cells; cancer stem cell-like cells viability, luminescence; hit rate 1.1% among 300,000; inhibition, % at 7.5 µM; AID 2717; in the data active = inhibition above about 75%; inconclusive = no clear call, values can overlap the other calls; tested in HMLE shEcad cells
Rtt109 HAT inh = inhibitors of Candida albicans Rtt109/Vps75 histone acetyltransferase; purified Rtt109/Vps75, ThioGlo CoA-SH fluorescence, 4 h; inhibition, % at 34.9 µM; hit rate 0.16% among 330,000;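 active = inhibition of at least 50% in every replicate; inconclusive = best replicate reaches 50% inhibition but some replicates fall short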
Target sequence (Q5AAJ8 whole entry, looked up): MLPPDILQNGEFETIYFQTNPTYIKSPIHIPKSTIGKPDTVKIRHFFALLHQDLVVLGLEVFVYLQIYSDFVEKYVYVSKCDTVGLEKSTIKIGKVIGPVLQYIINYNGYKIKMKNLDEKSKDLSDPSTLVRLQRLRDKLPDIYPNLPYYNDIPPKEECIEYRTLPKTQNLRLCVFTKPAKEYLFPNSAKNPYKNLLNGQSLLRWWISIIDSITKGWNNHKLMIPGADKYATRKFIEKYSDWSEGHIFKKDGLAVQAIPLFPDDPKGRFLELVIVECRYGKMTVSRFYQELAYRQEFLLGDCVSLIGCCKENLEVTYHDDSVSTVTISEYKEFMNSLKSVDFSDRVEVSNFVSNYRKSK
SKKanGAS inh = SKKanGAS growth inhibition. S. pyogenes SKKanGAS, kanamycin growth, BacTiter-Glo, 6 h. inhibition, % at 7.5 µM. hit rate 1.3% among 300,000. AID 1662;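 active = mean replicate score, as percent of positive control median, at least 50; inconclusive = mean below 50 but one replicate at or above 50; inactive = mean and every replicate below 50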;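 also: strain carries kanamycin resistance gene driven by streptokinase promoter and grows in 40 µg/ml kanamycin; loss of luminescence reflects streptokinase promoter inhibition or plain growth inhibition; 0% = median of DMSO wells and 100% = positive control at its reference dose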
FN deposition inh = fibronectin deposition inhibition; AH1F fibroblasts, Alexa488-fibronectin deposition fluorescence, overnight; inhibition, % at 12.6 µM; hit rate 0.086% among 350,000; AID 743247;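 active = mean inhibition across replicates of 30% or more, regardless of how many single replicates reach that level; inconclusive = mean under 30% yet at least half of replicates reach 30%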;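 also: positive control wells lacked labelled fibronectin entirely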
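Material: AH1F fibroblasts assembling fluorescent fibronectin matrix; amount: 10000 AH1F cells/well; medium: DMEM, 2% serum; reagent: Alexa488-fibronectin, 24 nM final in well; dosing: single compound dose, delivered by pin transfer; incubation: 1 h adhesion, overnight exposure; detection: fluorescence after three HBSS washes, excitation 485 nm, emission 525 nm; measure: fibronectin deposition inhibition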
Numbers without * were called inactive. Compounds with a hit are over-represented: about 1.7% of the library has one in this group of screens.

`COc1ccc(-c2cc3nc4ccccc4n3c(N)c2C#N)cc1` gave PfHsp90 yeast 2 -13, CSC inhib 9, Rtt109 HAT inh -15, SKKanGAS inh 74* and FN deposition inh -5.
O=C(Nc1ccc(Cl)c(Cl)c1)N[C@@H]1CC[C@@H](CCn2cc(C3CC3)nn2)O[C@H]1CO was read as PglD DTNB -2 and FN deposition inh -2.
For C[C@@H]1CN([C@H](C)CO)C(=O)c2cc(NC(=O)CCCN(C)C)ccc2O[C@@H](C)CCCCO[C@@H]1CN(C)S(=O)(=O)c1ccccc1 the results were PglD DTNB 2 and FN deposition inh -11.
Screening CC(=O)Nc1ccc(OCC(O)Cn2c3ccccc3c3ccccc32)cc1 (centres undefined) returned PfHsp90 yeast 2 7, CSC inhib 52, Rtt109 HAT inh 1, SKKanGAS inh -6 and FN deposition inh 8.
`O=c1[nH]c(CSc2ncn[nH]2)nc2ccccc12` gave PglD DTNB 4, PfHsp90 yeast 2 11, CSC inhib -20, Rtt109 HAT inh 0, SKKanGAS inh -6 and FN deposition inh 11.
Screening CC(C)Oc1cccc(C(=O)NC(=S)N2CCN(c3ccc(C(F)(F)F)cc3[N+](=O)[O-])CC2)c1 returned PglD DTNB -9, CSC inhib 24, Rtt109 HAT inh -5 and SKKanGAS inh 97*.
`CSc1ncc(CN2CCc3c([nH]c4ccccc34)C2C(C)(C)C)cn1` (centres undefined) gave PglD DTNB -2, PfHsp90 yeast 2 -8, CSC inhib -14, Rtt109 HAT inh -2, SKKanGAS inh 51* and FN deposition inh -3.
For CCCCC(=O)NC(=S)NNC(=O)c1ccc(Cl)cc1Cl the results were PglD DTNB 5, PfHsp90 yeast 2 -5, Rtt109 HAT inh 12, SKKanGAS inh 90* and FN deposition inh 0.
CCC1(C(=O)OC)NC(c2ccco2)C2C(=O)N(c3ccc(C)cc3)C(=O)C21 (centres undefined) was read as PglD DTNB 2, CSC inhib -7, Rtt109 HAT inh -5 and SKKanGAS inh 0.
Screening Cc1onc(-c2c(Cl)cccc2Cl)c1C(=O)N/N=C(\N)COc1ccc(Cl)cc1 returned PfHsp90 yeast 2 17, CSC inhib 101*, Rtt109 HAT inh 21, SKKanGAS inh 11 and FN deposition inh 5.
Screening COc1cc(/C=C/c2noc(-c3ccccc3O)n2)ccc1OC(C)=O returned PfHsp90 yeast 2 26, CSC inhib 103*, Rtt109 HAT inh 5, SKKanGAS inh -1 and FN deposition inh -1.
For COc1ccc2c(n1)Sc1nc3ccccc3nc1N2 the results were PglD DTNB 3, PfHsp90 yeast 2 89*, CSC inhib 53, Rtt109 HAT inh -1, SKKanGAS inh 1 and FN deposition inh -41.
CO[C@@H]1CN(C)C(=O)c2ccc(NS(C)(=O)=O)cc2OC[C@H](C)N(C(=O)C2CCOCC2)C[C@@H]1C was read as PglD DTNB 3 and FN deposition inh -12.
Cc1cccc(C)c1NC(=S)Nc1ccc(F)cc1 was read as PfHsp90 yeast 2 1, CSC inhib -10, Rtt109 HAT inh 4, SKKanGAS inh -4 and FN deposition inh 11.
For Cc1ccc(C(C)C)c(OCc2ccc(C(=O)N/N=C/c3ccc(C(=O)O)cc3)cc2)c1 the results were PfHsp90 yeast 2 -17, CSC inhib 17, Rtt109 HAT inh -9, SKKanGAS inh 42 and FN deposition inh 10.
For O=C(Nc1nc2ccc(F)cc2s1)c1ccccn1 the results were CSC inhib -6, SKKanGAS inh 98* and FN deposition inh 4.
`Cc1noc(C)c1NC(=O)N[C@@H]1CC[C@@H](CCNC(=O)C2CC2)O[C@@H]1CO` gave PglD DTNB -1 and FN deposition inh -10.
CC(=O)OC[C@]12CC[C@H]3[C@@](C)(CC[C@H]4C(C)(C)CCC[C@]34C)[C@@H]1C[C@H](C1=CC(=O)O[C@@H]1OC(C)=O)O2 was read as CSC inhib 132*.
`CCC[C@@H]1C[C@@H](C(=O)N[C@@H](C2O[C@H](SC)[C@H](O)[C@@H](O)[C@H]2O)[C@H](C)Cl)N(C)C1` (some centres undefined) gave PglD DTNB 3, CSC inhib -7 and SKKanGAS inh 104*.
COc1ccc(NC(=O)c2c(N)no[n+]2[O-])cc1 was read as PglD DTNB 1, PfHsp90 yeast 2 -9, CSC inhib 103*, Rtt109 HAT inh 1, SKKanGAS inh -2 and FN deposition inh 1.
For CCCCC(=O)NC(=S)NNC(=O)CCc1ccccc1 the results were PglD DTNB 1, PfHsp90 yeast 2 -1, CSC inhib -9, Rtt109 HAT inh -7, SKKanGAS inh 76* and FN deposition inh -1.
`COCCNC(=O)C[C@H]1C[C@@H]2c3cc(NS(=O)(=O)c4ccc(F)cc4)ccc3O[C@@H]2[C@H](CO)O1` gave PglD DTNB 7 and FN deposition inh 0.
Screening CCCC#Cc1ccc([C@H]2[C@@H](CO)N(C(C)=O)[C@@H]2CNC(=O)C2CCC2)cc1 returned FN deposition inh -22.
For CCN1C(=O)CC(N2CCN(c3ccc(C(=O)c4ccccc4)cc3)CC2)C1=O (centres undefined) the results were PglD DTNB -7, PfHsp90 yeast 2 14, CSC inhib -8, Rtt109 HAT inh -4 and SKKanGAS inh 2.
`Cc1ccc(-n2c(=O)c3c4c(sc3n3c(=S)[nH]nc23)CCC4)cc1` gave PglD DTNB -2, PfHsp90 yeast 2 -21, CSC inhib 23, Rtt109 HAT inh -6, SKKanGAS inh 42 and FN deposition inh 8.
`CCCNC(=O)N1[C@@H]2CN(C(=O)CC)c3ccccc3[C@@H]2[C@@H]1CO` gave PglD DTNB -1.
Cc1cc(C)nc(-n2nc(C)cc2Nc2ccccc2)n1 was read as PfHsp90 yeast 2 -13, CSC inhib 16, Rtt109 HAT inh 13 and SKKanGAS inh 79*.
For CO[C@@H]1CN(C)C(=O)c2ccc(NC(C)=O)cc2OC[C@@H](C)N(CC2CCCCC2)C[C@@H]1C the results were PglD DTNB -1 and FN deposition inh -15.
Screening CN(C)CCCNC(=O)C[C@H]1CC[C@@H](NS(=O)(=O)c2ccc(F)cc2)[C@@H](CO)O1 returned PglD DTNB -2.
`Cc1ccc(S[C@@H](CCN2CC[C@H](O)CCC2=O)c2ccccc2)cc1` gave PglD DTNB -2, PfHsp90 yeast 2 -26, CSC inhib 1, Rtt109 HAT inh -3, SKKanGAS inh 0 and FN deposition inh -6.
Screening COc1ccc(Cn2c(SCc3cc(C)ccc3C)nc3cc(OC)c(OC)cc3c2=N)cc1 returned PglD DTNB -4, CSC inhib 142*, Rtt109 HAT inh -6 and SKKanGAS inh 109*.
`CCC(C)[C@@H](NC(=O)OC(C)(C)C)c1nnc(S(=O)(=O)Cc2cccc(C)c2)o1` (some centres undefined) gave PfHsp90 yeast 2 121*, Rtt109 HAT inh 12 and SKKanGAS inh -17.
